According to article PMC10405366 (Molecular pharmaceutics, 2023):

How the values were obtained:
OVCAR3 = experiment: Cell viability assay; assay type: cell-based, human; settings: OVCAR3
Method in brief: (§1)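 RPMI1640 (OVCAR3, OVCAR4, MDA-MB-435) or DMEM (OVCAR8, MDA-MB-231) was used, with 10% FBS and penicillin/streptomycin. Cells were STR-validated and kept below 20 passages. Cells were plated at 5000 per well overnight, then given test compound at final 0.95–250 nM (nine levels, 0.5% DMSO) for 72 h at 37 °C. Viability was read by CellTiter-Blue absorbance, and IC50 was taken relative to DMSO. Paclitaxel (0.39–100 nM) was the control, with three biological replicates.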

OVCAR8 = experiment: 2D foci assay; assay type: cell-based, human; settings: OVCAR8, 50 nM for 8 h, two weeks colony formation, relative to vehicle
Method in brief: (§2)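 Cells were seeded at 200 per 60 mm dish and left to attach overnight. They were then exposed for 8 h to test compound (50 nM), DMSO vehicle or paclitaxel (10 nM). Medium was replaced and cells grew drug-free for about two weeks (15 days). Colonies were fixed in 4% paraformaldehyde, stained with 0.05% crystal violet, imaged and counted. There were three biological replicates, compared with vehicle by Dunnett's test.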

[1] = test system: female athymic nude (nu/nu) mice; experiment: 14 day tolerability study, IP every 2 days; assay type: in vivo, mouse
Method in brief: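 Female athymic nude mice (CrTac:NCr-Foxn1nu, 7–8 weeks) were randomized, n = 5 per group. Parent compound was given at 0.1, 0.25, 0.5 or 1.0 mg/kg, or the succinate at molar-equivalent 0.114, 0.285, 0.570 or 1.14 mg/kg. Vehicle was Tween80:Captex200:0.9% saline (8:2:90 v/v). Dosing was IP every 2 days for 14 days. Body weight was recorded every 2 days before dosing, and gross necropsy plus H&E histopathology were done.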

OVCAR4 = experiment: 2D foci assay; assay type: cell-based, human; settings: OVCAR4, 50 nM for 8 h, two weeks colony formation, relative to vehicle
Method in brief: as §2

[2] = test system: female athymic nude (nu/nu) mice; experiment: Tolerability study: serum chemistry; assay type: in vivo, mouse
Method in brief: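 Athymic nude mice (n = 5 per group) received test compound or the Tween80:Captex200:saline vehicle IP every 2 days for 14 days. About 2–4 h after the last dose, mice were killed with CO2 and blood was drawn by cardiac puncture. Complete blood counts and serum chemistry were run by a pathology core. Values are given as means ± SD, n = 3–5.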

MDA-MB-435 = experiment: Cell viability assay; assay type: cell-based, human; settings: MDA-MB-435
Method in brief: as §1

MDA-MB-231 = experiment: Cell viability assay; assay type: cell-based, human; settings: MDA-MB-231
Method in brief: as §1

[3] = 0.10 mg/kg IP every 2 days, 14 days
[4] = 0.25 mg/kg IP every 2 days, 14 days
[5] = 0.50 mg/kg IP every 2 days, removed day 13
[6] = 1.00 mg/kg IP every 2 days, removed at 8 days

CN1C(=O)[C@]23SS[C@@]1(C)C(=O)N2[C@H]1Nc2ccccc2[C@@]1([C@@]12c4ccccc4N[C@@H]1N1C(=O)[C@@]4(C)SS[C@]1(C(=O)N4C)[C@H]2O)[C@@H]3O [verticillin A]
cytotoxic activity (OVCAR3): pronounced cytotoxic activities
foci formation (OVCAR8): completely abrogated foci formation
early removal of mice ([1]; 0.5 mg/kg IP every 2 days): 13 day of treatment
early removal of mice ([1]; 1.0 mg/kg IP every 2 days): 8 days of treatment
maximal tolerated IP dose ([1]; IP every 2 days, 14 days, female athymic nude mice): 0.25 mg/kg
tolerability ([1]; two higher dose levels, 0.5 and 1.0 mg/kg IP every 2 days): poorly tolerated
tolerability ([1]; two lower dose levels, 0.100 and 0.250 mg/kg IP every 2 days, 14 days): well tolerated
foci formation (OVCAR4): completely abrogated foci formation
ALP [2, 3]: 163 ± 27 U/L
ALT [2, 3]: 38 ± 6 U/L
AST [2, 3]: 98 ± 16 U/L
BUN [2, 3]: 18 ± 3 mg/dL
GGT [2, 3]: 5 ± 0 U/L
albumin [2, 3]: 3.5 ± 0.3 g/dL
amylase [2, 3]: 1153 ± 176 U/L
calcium [2, 3]: 11.8 ± 0.4 mg/dL
cholesterol [2, 3]: 144 ± 16 mg/dL
creatine kinase [2, 3]: 241 ± 85 U/L
creatinine [2, 3]: 0.56 ± 0.03 mg/dL
globulin [2, 3]: 2.2 ± 0.4 g/dL
glucose [2, 3]: 191 ± 42 mg/dL
lipase [2, 3]: 43 ± 15 U/L
phosphorous [2, 3]: 12.8 ± 1.1 mg/dL
total bilirubin [2, 3]: 0.4 ± 0.1 mg/dL
total protein [2, 3]: 5.6 ± 0.4 g/dL
triglyceride [2, 3]: 202 ± 42 mg/dL
ALP [2, 4]: 141 ± 14 U/L
ALT [2, 4]: 46 ± 13 U/L
AST [2, 4]: 112 ± 19 U/L
BUN [2, 4]: 17 ± 4 mg/dL
GGT [2, 4]: 3 ± 1 U/L
albumin [2, 4]: 3.3 ± 0.2 g/dL
amylase [2, 4]: 1189 ± 89 U/L
calcium [2, 4]: 11.6 ± 0.5 mg/dL
cholesterol [2, 4]: 141 ± 10 mg/dL
creatine kinase [2, 4]: 237 ± 60 U/L
creatinine [2, 4]: 0.21 ± 0.7 mg/dL
globulin [2, 4]: 2.1 ± 0.3 g/dL
glucose [2, 4]: 187 ± 33 mg/dL
lipase [2, 4]: 71 ± 4 U/L
phosphorous [2, 4]: 14.0 ± 1.0 mg/dL
total bilirubin [2, 4]: 0.3 ± 0.0 mg/dL
total protein [2, 4]: 5.5 ± 0.4 g/dL
triglyceride [2, 4]: 236 ± 52 mg/dL
ALP [2, 5]: 92 ± 19 U/L
ALT [2, 5]: 55 ± 23 U/L
AST [2, 5]: 201 ± 51 U/L
BUN [2, 5]: 26 ± 3 mg/dL
GGT [2, 5]: 7 ± 2 U/L
albumin [2, 5]: 3.2 ± 0.2 g/dL
amylase [2, 5]: 1397 ± 318 U/L
calcium [2, 5]: 11.7 ± 0.4 mg/dL
cholesterol [2, 5]: 124 ± 22 mg/dL
creatine kinase [2, 5]: 302 ± 65 U/L
creatinine [2, 5]: 0.36 ± 0.03 mg/dL
globulin [2, 5]: 2.1 ± 0.2 g/dL
glucose [2, 5]: 176 ± 19 mg/dL
phosphorous [2, 5]: 16.4 ± 2.3 mg/dL
total bilirubin [2, 5]: 0.4 ± 0.2 mg/dL
total protein [2, 5]: 5.3 ± 0.3 g/dL
triglyceride [2, 5]: 187 ± 139 mg/dL
ALP [2, 6]: 70 ± 61 U/L
ALT [2, 6]: 44 ± 8 U/L
AST [2, 6]: 225 ± 68 U/L
BUN [2, 6]: 25 ± 4 mg/dL
GGT [2, 6]: 7 ± 3 U/L
albumin [2, 6]: 2.1 ± 0.9 g/dL
amylase [2, 6]: 1213 ± 149 U/L
calcium [2, 6]: 11.4 ± 0.4 mg/dL
cholesterol [2, 6]: 90 ± 26 mg/dL
creatine kinase [2, 6]: 498 ± 184 U/L
creatinine [2, 6]: 0.30 ± 0.12 mg/dL
globulin [2, 6]: 2.9 ± 1.0 g/dL
glucose [2, 6]: 116 ± 17 mg/dL
lipase [2, 6]: 52 ± 22 U/L
phosphorous [2, 6]: 10.6 ± 6.8 mg/dL
total bilirubin [2, 6]: 0.3 ± 0.0 mg/dL
total protein [2, 6]: 5.0 ± 0.4 g/dL
triglyceride [2, 6]: 114 ± 20 mg/dL
cytotoxic activity (MDA-MB-435): pronounced cytotoxic activities
cytotoxic activity (MDA-MB-231): pronounced cytotoxic activities
